Here are results for 13 compounds from ChEMBL document CHEMBL4014307, “Diindolylmethane Derivatives: Potent Agonists of the Immunostimulatory Orphan G Protein-Coupled Receptor GPR84” (J Med Chem, 2017).

The source made the active and inactive calls.

In series [1] the target is T1, G-protein coupled receptor 84 (Homo sapiens, UniProt Q9NQS5). In words: Agonist activity at Gi coupled human GPR84 expressed in CHO cells assessed as inhibition of forskolin-induced cAMP accumulation at 10 uM after 15 mins in presence of [3H]-cAMP by radiometric assay relative to decanoic acid. The class given is functional, cell-based. The essentials: (§1)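 Forskolin (10 µM) added with or without test compound for 15 min. Cells lysed in hot (90 °C) EDTA/Triton X-100 solution. cAMP measured radiometrically with bovine adrenal binding protein and [³H]cAMP, expressed as % of forskolin-alone response.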
T1 sequence (Q9NQS5 whole entry): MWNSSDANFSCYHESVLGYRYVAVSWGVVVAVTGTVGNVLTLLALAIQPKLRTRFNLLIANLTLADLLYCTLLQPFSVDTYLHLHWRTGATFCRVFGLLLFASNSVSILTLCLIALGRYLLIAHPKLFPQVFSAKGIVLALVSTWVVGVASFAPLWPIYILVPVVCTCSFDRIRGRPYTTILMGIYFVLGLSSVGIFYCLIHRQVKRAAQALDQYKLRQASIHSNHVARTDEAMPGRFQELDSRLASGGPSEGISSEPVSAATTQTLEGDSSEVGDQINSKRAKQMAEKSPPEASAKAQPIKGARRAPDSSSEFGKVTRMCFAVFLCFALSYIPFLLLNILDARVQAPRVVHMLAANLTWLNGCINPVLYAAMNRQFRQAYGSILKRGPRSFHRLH
(In general: Cyclic AMP is a second messenger, typically raised through Gs and lowered through Gi signalling.)

Series [2] addresses T1, G-protein coupled receptor 84. In words: Agonist activity at Gi coupled human GPR84 expressed in CHO cells assessed as inhibition of forskolin-induced cAMP accumulation after 15 mins in presence of [3H]-cAMP by radiometric assay. The class given is functional, cell-based. The essentials: as §1
The target is the same in series [3]. The experiment in a line: Agonist activity at human GPR84 expressed in CHO cells assessed as beta-arrestin recruitment after 90 mins by beta-galactosidase complementation assay. Format: cell-based. A digest of the protocol: (§2)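 CHO cells co-expressing human GPR84–β-galactosidase fragment and β-arrestin–complementary fragment, 20,000 per well. Compounds in DMSO (final ≤1 %) added for 90 min, then detection reagent for 60 min at rt; luminescence read. Three to five independent experiments in duplicate.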
(Arrestin recruitment assays detect the binding of arrestin to an activated receptor.)

Series [4] shares this target. In words: Agonist activity at human GPR84 expressed in CHO cells assessed as beta-arrestin recruitment at 10 uM after 90 mins by beta-galactosidase complementation assay relative to embelin. The class given is cell-based. A digest of the protocol: as §2
Series [5] has the same target. The experiment in a line: Antagonist activity at Gi coupled human GPR84 expressed in CHO cells assessed as inhibition of decanoic acid-induced receptor activation at 10 uM. Format: cell-based.
The target of series [6] is T2, Free fatty acid receptor 1 (Homo sapiens, UniProt O14842). The experiment in a line: Agonist activity at Gq protein coupled human FFAR1 expressed in human 1321N1 cells assessed as induction of intracellular calcium level at 10 uM measured at 1.2 secs time interval by Fluo-4-AM dye based fluorescence assay. The class given is functional, cell-based. The essentials:
(§3)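 1321N1 astrocytoma cells retrovirally expressing human FFAR1, 50,000 per well, loaded 60 min at rt in dark with 3 µM Fluo-4-AM and 0.06 % Pluronic F-127 in HBSS. Compounds at 10 µM final; antagonist mode uses 30 min preincubation before TUG-424 (final 1 µM). Fluorescence at 520 nm (excitation 485 nm), 90 reads at 1.2 s intervals. Normalized to TUG-424 at 10 µM (agonist) or 1 µM (antagonist).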

In series [7] the target is T3, Free fatty acid receptor 4 (Homo sapiens) (UniProt Q5NUL3).
T3 sequence (whole entry): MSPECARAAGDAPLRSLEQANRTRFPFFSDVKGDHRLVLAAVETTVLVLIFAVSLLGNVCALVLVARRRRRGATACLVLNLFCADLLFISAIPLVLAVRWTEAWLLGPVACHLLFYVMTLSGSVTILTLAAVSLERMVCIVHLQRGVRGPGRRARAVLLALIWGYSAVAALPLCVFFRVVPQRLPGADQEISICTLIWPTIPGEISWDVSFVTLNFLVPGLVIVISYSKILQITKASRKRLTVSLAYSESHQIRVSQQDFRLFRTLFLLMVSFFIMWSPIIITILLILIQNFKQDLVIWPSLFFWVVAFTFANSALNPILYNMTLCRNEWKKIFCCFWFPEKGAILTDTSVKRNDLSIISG
In words: Agonist activity at human FFAR4 expressed in CHO cells assessed as beta-arrestin recruitment at 10 uM after 90 mins by beta-galactosidase complementation assay. The class given is cell-based. A digest of the protocol: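 Human FFAR4 in CHO β-galactosidase complementation cells, 30,000 per well, serum-free F12 ~4 h before assay; final DMSO 1 %, compounds 10 µM. Agonist mode: 90 min with agonist, then detection 60 min rt dark; luminescence. 3–4 experiments in duplicate.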

Series [8] concerns the target T2, Free fatty acid receptor 1. The experiment in a line: Antagonist activity at Gq protein coupled human FFAR1 expressed in human 1321N1 cells assessed as inhibition of TUG-424-induced intracellular calcium level preincubated for 30 mins followed by TUG-424 addition measured at 1.2 secs time interval by Fluo-4-AM dye based fluorescence assay. The class given is functional, cell-based. A digest of the protocol:
as §3

In series [9] the target is T3, Free fatty acid receptor 4 (Homo sapiens). The experiment in a line: Antagonist activity at human FFAR4 expressed in CHO cells assessed as inhibition of TUG-89-induced beta-arrestin recruitment at 10 uM preincubated for 30 mins followed by TUG-89 addition measured after 90 mins by beta-galactosidase complementation assay. Format: cell-based.
Series [10] can be described thus: Stability of the compound in water at 100 uM up to 24 hrs by HPLC-MS analysis. The class given is physicochemical. The note with it: buffer. The essentials:
(§4)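 Stock (2.5 mM in methanol/acetonitrile 1:1) diluted to 100 µM final in water, 0.01 % aqueous ammonia (pH 9), 1 mM NaOH (pH 11), or artificial gastric acid (pepsin, NaCl, HCl; pH 1.2). Incubated at 37 °C up to 24 h, sampled at intervals. Analysed by LC-ESI-MS on C18 at 25 °C with water/2 mM ammonium acetate–acetonitrile gradient.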

A short description of series [11]: Stability of the compound in 1 mM sodium hydroxide solution at 100 uM at pH 11 up to 24 hrs by HPLC-MS analysis. The class given is physicochemical. The note with it: buffer, pH 11, 24 h. A digest of the protocol: as §4
A short description of series [12]: Stability of the compound in 0.01% ammonia solution at 100 uM at pH 9 up to 24 hrs by HPLC-MS analysis. The note with it: buffer, pH 9, 24 h. Format: physicochemical. The essentials:
as §4

Series [13] is described as follows: Stability of the compound in pH 1.2 artificial gastric fluid containing HCl, NaCl and pepsin at 100 uM up to 24 hrs by HPLC-MS analysis. A digest of the protocol: as §4
Series [14] has as its target T1, G-protein coupled receptor 84. The experiment in a line: Positive allosteric modulation of Gi coupled human GPR84 expressed in CHO cells assessed as potentiation of decanoic acid-induced inhibition of forskolin-induced cAMP accumulation by measuring increase in fold shift in decanoic acid EC50 at 0.1 to 30 uM after 15 mins in presence of [3H]-cAMP by radiometric assay. Format: functional, cell-based.

The target in series [15] is G-protein coupled receptor 35 (Homo sapiens) (UniProt Q9HC97). The experiment in a line: Agonist activity at human GPR35 at 10 uM.
Chain of G-protein coupled receptor 35 (Homo sapiens) (Q9HC97 whole entry): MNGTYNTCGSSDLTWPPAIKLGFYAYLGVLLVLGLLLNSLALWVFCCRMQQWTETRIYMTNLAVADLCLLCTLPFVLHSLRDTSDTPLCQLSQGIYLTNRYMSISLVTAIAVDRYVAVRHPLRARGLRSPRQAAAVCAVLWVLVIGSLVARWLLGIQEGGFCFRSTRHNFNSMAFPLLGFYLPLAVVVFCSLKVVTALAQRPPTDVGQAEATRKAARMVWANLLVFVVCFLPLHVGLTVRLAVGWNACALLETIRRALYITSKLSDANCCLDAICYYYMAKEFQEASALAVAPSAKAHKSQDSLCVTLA
Series [16] addresses T1, G-protein coupled receptor 84. The experiment in a line: Agonist activity at Gi coupled human GPR84 expressed in CHO cells assessed as inhibition of forskolin-induced cAMP accumulation up to 100 uM preincubated for 5 mins followed by forskolin addition measured after 15 mins in presence of [3H]-cAMP by radiometric assay. The class given is functional, cell-based. The essentials:
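Concentration-response in CHO-hGPR84 cells. Compound preincubated 5 min, then forskolin 10 µM added for a further 15 min. Maximal forskolin-induced cAMP without agonist set as 100 %. […] Mean ± SEM of 3 independent experiments in duplicate.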

T2 sequence (O14842 whole entry): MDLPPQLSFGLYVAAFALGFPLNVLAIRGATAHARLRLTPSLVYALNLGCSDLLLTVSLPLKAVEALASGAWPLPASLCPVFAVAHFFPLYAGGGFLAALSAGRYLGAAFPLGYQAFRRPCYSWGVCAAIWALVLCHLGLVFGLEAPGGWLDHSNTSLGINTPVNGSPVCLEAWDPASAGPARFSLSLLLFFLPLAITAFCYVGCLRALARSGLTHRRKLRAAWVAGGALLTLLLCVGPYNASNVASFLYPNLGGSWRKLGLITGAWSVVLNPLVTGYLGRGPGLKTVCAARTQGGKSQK

With `CCCC(c1c[nH]c2ccccc12)c1c[nH]c2ccccc12`, the Emax in series [1] is -24%; in series [4] it was 199%. Besides, the figures for the EC50 in [2], in series [3] and in [8] were above 10 µM, 6.07 µM and 8.81 µM, respectively. For the same compound, the inhibition result in series [5] and in series [9] was “inactive” in each case. Also, the result in series [6] and in series [7] was inactive.
As to `Fc1cccc2c(Cc3c[nH]c4c(F)cccc34)c[nH]c12`, the Emax in [1] came out at 129%; in series [4] it was 99%. The figures for the EC50 in series [2] and in series [3] were 0.113 µM and 6.07 µM, respectively. Further, the outcome in series [6] and in series [7] was inactive. The inhibition entry in series [9] is “inactive”. Besides, the Stability result in [10], in series [11], in series [12] and in [13] was “Stable” throughout.
Take `CCC(c1c[nH]c2ccccc12)c1c[nH]c2ccccc12`: the figures for the Emax in series [1] and in [4] were -24% and 67%, respectively. Also, the 50% effective concentration (EC50) in series [2] is above 10 µM; in series [3] it was 2.97 µM. The inhibition entry in series [5] and in series [9] was “inactive” in each case. For the same compound, the result in [14], in series [6], in series [7] and in series [15] was inactive.
As for `Cc1[nH]c2ccccc2c1Cc1c(C)[nH]c2ccccc12`, the Emax in [1] was found to be 42%; in [4], 23%. Moreover, the values for the EC50 in series [2] and in series [3] were at least 10 µM and above 10 µM, respectively. Moreover, the inhibition entry in [5] and in [9] was “inactive” each time. In addition, the outcome in series [6] and in series [7] was inactive.
Regarding `OCc1c[nH]c2ccccc12`, the inhibition entry in series [16] is “inactive”.
`CC(C)C(c1c[nH]c2ccccc12)c1c[nH]c2ccccc12`: the Emax in series [1] amounted to 16%; in series [4], 167%. Also, the EC50 is above 10 µM in series [2], 7.29 µM in series [3] and 8.89 µM in series [8]. Besides, the inhibition result in [5] and in series [9] was “inactive” throughout. The result in series [6] and in series [7] was inactive.
As to `Oc1ccc(C(c2c[nH]c3ccccc23)c2c[nH]c3ccccc23)cc1`, the results for the Emax in series [1] and in [4] were 7% and -5%, respectively. Further, the concentration giving a half-maximal response (EC50) in series [2] and in series [3] was above 10 µM in each case. The inhibition result in [5] and in series [9] was “inactive” in each case. Moreover, the outcome in series [6] and in series [7] was inactive.
In the case of `O=C1Nc2ccccc2/C1=C/c1c[nH]c2ccccc12`, the values for the Emax in series [1] and in series [4] were -17% and -22%, respectively. The EC50 in [2] and in series [3] was above 10 µM throughout. In addition, the inhibition entry in [5] and in series [9] was “inactive” throughout. The result in [6] and in series [7] was inactive.
As to `c1cnc2[nH]cc(Cc3c[nH]c4ncccc34)c2c1`, the Emax in series [1] was -12%; in series [4], 115%. For the same compound, the concentration for a half-maximal effect (EC50) in [2] was above 10 µM; in series [3] it was 2.27 µM. The inhibition entry in series [5] and in series [9] was “inactive” throughout. The result in series [6] and in [7] was inactive.
As for `c1ccc2c(C(c3c[nH]c4ccccc34)c3c[nH]c4ccccc34)c[nH]c2c1`, the Emax in [1] is -10%; in [4], 10%. Further, the EC50 in [2] and in [3] was above 10 µM throughout. The inhibition entry in series [5] and in series [9] was “inactive” each time. Further, the result in series [6] and in series [7] was inactive.
Regarding `Fc1cccc2[nH]cc(Cc3c[nH]c4cccc(F)c34)c12`, the values for the Emax in series [1] and in series [4] were 110% and 108%, respectively. In addition, the 50% effective concentration (EC50) in series [2] is 0.328 µM; in [3], 1.23 µM; in [8] it was 6.49 µM. The outcome in series [6] and in [7] was inactive. For the same compound, in series [9], the inhibition entry was “inactive”.
`c1ccc2c(c1)[nH]c1cc3c(cc12)[nH]c1ccccc13`: the inhibition entry in series [16] was “inactive”.
On to `CC(c1c[nH]c2ccccc12)c1c[nH]c2ccccc12` [VIBRINDOLE A], for which the Emax in [1] was -5%; in series [4], 3%. In addition, the concentration giving a half-maximal response (EC50) in series [2] and in series [3] was above 10 µM throughout. Besides, the inhibition result in series [5] and in series [9] was “inactive” throughout. The result in series [6] and in [7] was inactive.

As usually defined, the Emax is the size of the effect at its maximum, as opposed to the concentration needed. The EC50 is the concentration needed to bring the measured effect to its halfway point.
